Blank lines part the entries; values can stand above or below the compound they belong to. Active and inactive are the calls of the source. The calls are words filed in the database; no cut-off is given here.
Columns and labels:
[1] = molecular target: T1, Transient receptor potential cation channel subfamily V member 2 (Mus musculus) (UniProt Q9WTR1); experiment: Antagonist activity at mouse TRPV2 expressed in HEK293T cells assessed as inhibition of 2-APB evoked currents at -60 mV holding potential by whole-cell patch clamp assay; format: cell-based
T1 sequence (whole entry): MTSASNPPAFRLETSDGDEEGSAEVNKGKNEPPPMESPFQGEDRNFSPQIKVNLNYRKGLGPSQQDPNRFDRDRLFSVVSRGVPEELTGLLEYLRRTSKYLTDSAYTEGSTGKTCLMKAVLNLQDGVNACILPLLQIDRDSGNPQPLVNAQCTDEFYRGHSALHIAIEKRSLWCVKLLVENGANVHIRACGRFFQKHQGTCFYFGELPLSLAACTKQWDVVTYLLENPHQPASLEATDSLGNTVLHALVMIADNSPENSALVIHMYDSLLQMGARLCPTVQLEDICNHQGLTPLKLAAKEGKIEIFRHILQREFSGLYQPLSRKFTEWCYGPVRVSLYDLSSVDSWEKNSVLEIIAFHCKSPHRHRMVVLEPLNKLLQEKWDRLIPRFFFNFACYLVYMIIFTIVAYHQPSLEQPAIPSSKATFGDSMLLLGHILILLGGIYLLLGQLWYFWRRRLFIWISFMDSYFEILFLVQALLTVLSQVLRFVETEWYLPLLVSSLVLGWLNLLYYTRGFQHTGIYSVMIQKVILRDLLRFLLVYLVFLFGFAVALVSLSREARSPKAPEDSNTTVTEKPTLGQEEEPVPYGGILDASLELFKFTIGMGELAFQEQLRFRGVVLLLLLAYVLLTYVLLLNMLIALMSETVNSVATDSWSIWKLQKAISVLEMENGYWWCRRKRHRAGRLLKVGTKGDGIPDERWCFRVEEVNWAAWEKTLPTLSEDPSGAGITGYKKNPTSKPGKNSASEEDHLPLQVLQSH
Procedure, shortened: (§1)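 Whole-cell voltage clamp of transiently transfected HEK293T cells co-expressing GFP, recorded 36-96 h post-transfection. Hold -60 mV; pipettes 3-7 MΩ. Bath 165 mM NaCl, 10 mM HEPES pH 7.3; pipette 140 mM KCl, 10 mM HEPES pH 7.3. Room temperature (~25 °C). IC50 from Hill fits of I/I0, the current ratio after vs before inhibitor; mean ± SEM.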

[2] = tested on: Mus musculus; experiment: Antagonist activity at mouse TRPV2/LPAR1 expressed in LPA-stimulated HEK293T cells assessed as inhibition of 2-APB evoked currents at 1 uM dosed 3 mins after LPA stimulation by whole-cell patch clamp assay; procedure, shortened: as §1
[3] = tested on: Mus musculus; experiment: Antagonist activity at mouse TRPV2/LPAR1 expressed in LPA-stimulated HEK293T cells assessed as inhibition of 2-APB evoked currents at 10 uM dosed 3 mins after LPA stimulation by whole-cell patch clamp assay; procedure, shortened: as §1
[4] = molecular target: T1, Transient receptor potential cation channel subfamily V member 2 (Mus musculus); experiment: Inhibition of mouse TRPV2 expressed in HEK293T cells assessed as inhibition of 2-APB evoked currents at 10 uM at -60 mV holding potential by whole-cell patch clamp assay; format: cell-based; procedure, shortened: as §1
[5] = molecular target: T2, Transient receptor potential cation channel subfamily V member 2 (Homo sapiens, UniProt Q9Y5S1); experiment: Antagonist activity at TRPV2 (unknown origin); procedure, shortened: as §1
T2 sequence (Q9Y5S1 whole entry): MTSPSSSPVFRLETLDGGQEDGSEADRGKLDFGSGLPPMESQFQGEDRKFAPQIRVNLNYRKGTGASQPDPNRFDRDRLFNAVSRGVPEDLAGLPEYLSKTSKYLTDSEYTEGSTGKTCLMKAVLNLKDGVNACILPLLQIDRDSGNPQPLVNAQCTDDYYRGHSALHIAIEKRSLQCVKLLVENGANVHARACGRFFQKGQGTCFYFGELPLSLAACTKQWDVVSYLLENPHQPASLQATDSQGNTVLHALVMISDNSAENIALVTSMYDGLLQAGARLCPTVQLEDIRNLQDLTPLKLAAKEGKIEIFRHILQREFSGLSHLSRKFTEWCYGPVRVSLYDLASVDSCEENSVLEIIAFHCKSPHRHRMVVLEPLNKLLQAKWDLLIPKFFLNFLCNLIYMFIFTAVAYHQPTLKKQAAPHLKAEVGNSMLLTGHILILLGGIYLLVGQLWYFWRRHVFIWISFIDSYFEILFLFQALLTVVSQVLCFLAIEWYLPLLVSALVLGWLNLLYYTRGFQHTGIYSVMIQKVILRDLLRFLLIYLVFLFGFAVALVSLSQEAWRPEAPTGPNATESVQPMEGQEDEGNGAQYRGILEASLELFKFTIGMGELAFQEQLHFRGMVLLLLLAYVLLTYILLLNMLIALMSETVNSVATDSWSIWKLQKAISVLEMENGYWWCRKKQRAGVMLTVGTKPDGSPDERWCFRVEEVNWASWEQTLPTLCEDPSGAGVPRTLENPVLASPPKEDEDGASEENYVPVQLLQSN

inhibition [1]: Dose-dependent effect
SMILES: CN1CCN(c2cc(C(F)(F)F)nc(SCCC(=O)NCc3ccco3)n2)CC1

SMILES: Cc1noc(-c2ccc(-c3ccc(CC(=O)O)cc3)cc2)c1NC(=O)O[C@H](C)c1ccccc1Cl
inhibition [2]: Active
inhibition [3]: Active

inhibition [1]: Dose-dependent effect
inhibition [4]: Active
SMILES: COc1ccc(-c2cc(C(F)(F)F)nc(SCCC(=O)NCc3ccco3)n2)cc1

IC50 [5]: > 10 µM
SMILES: COc1ccc(/C=C/C(=O)Nc2ccccc2C(=O)O)cc1OC [TRANILAST]

Reference: ChEMBL document CHEMBL4422635, “Structure-Based Discovery of a Subtype-Selective Inhibitor Targeting a Transient Receptor Potential Vanilloid Channel” (J Med Chem, 2019)
